ChEMBL document CHEMBL2029242 (J Med Chem, 2012)
Active and inactive are the calls of the source. No cut-off for these calls is given here.

Assays:
Liver microsomes = assay: Intrinsic clearance in human liver microsomes; format: ADME, Microsome
Summary of the method: (§1)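 Pooled liver microsomes (0.5 mg/mL) were premixed with 0.1 M phosphate buffer pH 7.4, 6.5 mM MgCl2 and test compound (1 μM final, 0.2% DMSO). NADPH (1 mM) started the reaction at 37 °C, in duplicate. Minus-NADPH and testosterone controls were included. Aliquots were taken at 0, 5, 15, 30 and 60 min and quenched in acetonitrile containing internal standard.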

COLO 205 [1] = assay: Cytotoxicity against human COLO205 cells expressing BRAF V600E mutant after 72 hrs by cell titer blue assay; format: functional, cell-based; details: COLO 205, 72 h
Summary of the method: (§2)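 Cells were grown in ATCC-recommended media and kept overnight in 0.5% serum. They were then exposed to compound for 72 h, and Cell Titer Blue was added for 3 h. EC50 came from fluorometric concentration−response curves, run in duplicate and repeated at least once.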

Mus musculus [2] = assay: Inhibition of BRAF V600E mutant-mediated MEK phosphorylation in human COLO205 cells xenografted in athymic nude mouse at 55 mg/kg, po after 2 hrs; format: functional; details: COLO 205, 2 h
Summary of the method: (§3)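 Mice bearing Colo-205 xenografts got one oral dose in 22% HPβCD; vehicle controls were run. Tumors were collected at time points over 24 h and lysed. pMEK and total MEK in the lysates were measured by immunoblotting and ELISA, and pMEK was normalized to total MEK.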

Liver = assay: Intrinsic clearance in dog liver microsomes; format: ADME, Canis lupus familiaris, Microsome; summary of the method: as §1
[3] = molecular target: Serine/threonine-protein kinase B-raf (Homo sapiens, UniProt P15056); assay: Inhibition of wild type BRAF in human HEK293 cells after 1 hr by competition binding assay; format: cell-based
Summary of the method: (§4)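 KINOMEscan competition binding. Binding reactions ran at rt for 1 h. Unbound kinase was captured on an immobilized affinity ligand and quantified by qPCR. Each kinase was tested individually.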

[4] = molecular target: Serine/threonine-protein kinase B-raf (Homo sapiens, UniProt P15056, V600E)
[5] = molecular target: RAF proto-oncogene serine/threonine-protein kinase (Homo sapiens, UniProt P04049); assay: Inhibition of CRAF in human HEK293 cells after 1 hr by competition binding assay; format: cell-based
Summary of the method: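 KINOMEscan competition binding. Binding reactions run at rt for 1 h. Kinase not bound to compound is captured on an immobilized affinity ligand and quantified by qPCR.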

Cytochrome P450 2C19 = Cytochrome P450 2C19 (Homo sapiens, UniProt P33261); assay: Inhibition of human CYP2C19; format: ADME
Summary of the method: (§5)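 Pooled human liver microsomes (0.25 mg/mL) with NADPH (1 mM) and five pooled probe substrates (testosterone, diclofenac, dextromethorphan, mephenytoin, phenacetin). Test compound ran at eight concentrations, 0.31−40 μM, 20 min at 37 °C, with pooled control inhibitors in parallel. Isoform-specific metabolites were measured by LC-MS/MS.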

[6] = molecular target: Hepatocyte growth factor receptor (Homo sapiens, UniProt P08581); assay: Inhibition of cMET in human HEK293 cells after 1 hr by competition binding assay; format: cell-based; summary of the method: as §4
Sequence of Hepatocyte growth factor receptor (P08581 whole entry): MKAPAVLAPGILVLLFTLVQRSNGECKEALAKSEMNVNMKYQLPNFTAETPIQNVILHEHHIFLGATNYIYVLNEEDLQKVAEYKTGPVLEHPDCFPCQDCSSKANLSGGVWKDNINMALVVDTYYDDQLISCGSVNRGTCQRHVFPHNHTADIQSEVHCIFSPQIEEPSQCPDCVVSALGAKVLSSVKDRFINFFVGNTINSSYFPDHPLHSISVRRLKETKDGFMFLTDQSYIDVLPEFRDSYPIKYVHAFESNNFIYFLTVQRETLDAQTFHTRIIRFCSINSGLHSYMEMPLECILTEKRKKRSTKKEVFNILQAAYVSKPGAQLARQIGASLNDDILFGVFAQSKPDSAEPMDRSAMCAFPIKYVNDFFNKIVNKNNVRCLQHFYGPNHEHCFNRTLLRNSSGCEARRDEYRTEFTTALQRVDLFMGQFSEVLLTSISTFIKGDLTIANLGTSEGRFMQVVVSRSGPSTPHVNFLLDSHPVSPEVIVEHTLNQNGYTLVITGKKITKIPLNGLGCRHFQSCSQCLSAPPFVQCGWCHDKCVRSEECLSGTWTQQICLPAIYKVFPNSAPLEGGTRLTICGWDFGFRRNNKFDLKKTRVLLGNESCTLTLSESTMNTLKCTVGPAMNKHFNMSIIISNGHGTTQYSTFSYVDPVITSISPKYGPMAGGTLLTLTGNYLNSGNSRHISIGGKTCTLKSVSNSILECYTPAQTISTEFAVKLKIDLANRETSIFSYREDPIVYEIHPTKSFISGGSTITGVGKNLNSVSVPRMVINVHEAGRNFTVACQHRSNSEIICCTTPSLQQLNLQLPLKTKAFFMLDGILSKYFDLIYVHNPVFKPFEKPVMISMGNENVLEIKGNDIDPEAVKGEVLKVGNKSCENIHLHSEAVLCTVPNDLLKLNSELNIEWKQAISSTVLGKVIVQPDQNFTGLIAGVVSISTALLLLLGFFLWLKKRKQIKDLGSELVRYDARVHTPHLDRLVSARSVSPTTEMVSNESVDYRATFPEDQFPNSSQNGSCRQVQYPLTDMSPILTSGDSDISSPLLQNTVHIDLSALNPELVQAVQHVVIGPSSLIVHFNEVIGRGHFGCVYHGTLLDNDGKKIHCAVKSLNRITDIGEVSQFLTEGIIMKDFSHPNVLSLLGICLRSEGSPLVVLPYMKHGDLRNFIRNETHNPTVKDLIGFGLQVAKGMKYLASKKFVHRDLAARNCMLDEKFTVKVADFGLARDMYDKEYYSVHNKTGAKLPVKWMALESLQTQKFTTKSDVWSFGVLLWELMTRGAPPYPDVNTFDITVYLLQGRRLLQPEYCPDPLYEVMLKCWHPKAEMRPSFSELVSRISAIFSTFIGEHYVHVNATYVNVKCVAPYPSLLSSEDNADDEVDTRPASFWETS

Mus musculus [7] = assay: Toxicity in athymic nude mouse xenografted with human COLO205 cells at 100 mg/kg, po bid for 14 days measured upto 1 week post dosing; format: organism-based, COLO 205; parameters: dose 100 mg/kg, route oral; details: in vivo
Summary of the method: (§6)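 Athymic nude mice (20–25 g) were inoculated subcutaneously in the flank with 1×10^6 Colo-205 cells. At 150–200 mm3 they were randomized (n = 10/group) to oral vehicle (22% HPβCD) or 10, 30 or 100 mg/kg BID for 14 days. Calipers were used three times weekly. Body weight and behavior were monitored, with 7–10 days of follow-up after dosing. Partial regression meant volume falling in ≥3 successive measurements, ending below baseline but still palpable.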

Mus musculus [8] = assay: Inhibition of BRAF V600E mutant-mediated MEK phosphorylation in human COLO205 cells xenografted in athymic nude mouse at 30 mg/kg, po after 2 hrs; format: functional; details: COLO 205, 2 h; summary of the method: as §3
COLO-679 = assay: Cytotoxicity against human COLO679 cells expressing BRAF V600E mutant after 72 hrs by cell titer blue assay; format: functional, cell-based; details: COLO-679, 72 h; summary of the method: as §2
[9] = Half life in dog liver microsomes; format: ADME, Canis lupus familiaris, Microsome
Summary of the method: (§7)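 Pooled liver microsomes (0.5 mg/mL) in 0.1 M phosphate pH 7.4 with 6.5 mM MgCl2 and compound at 1 μM (0.2% DMSO). NADPH (1 mM) started the reaction at 37 °C, with minus-NADPH and testosterone controls. Aliquots taken at 0, 5, 15, 30 and 60 min were quenched in acetonitrile; duplicates.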

[10] = Cmax in athymic nude mouse at 100 mg/kg, po; format: ADME, organism-based; parameters: dose 100 mg/kg, route oral; details: in vivo
Summary of the method: (§8)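 Single-dose PK. Rats: male Sprague−Dawley, jugular-catheterized, 1 mg/kg iv in 3:1 PEG400/water (n = 2) and 10 mg/kg po in Pharmatek #6 (n = 3). Female athymic nude mice: 100 mg/kg po in Pharmatek #6 (n = 3). Beagle dogs and male cynomolgus monkeys (n = 3): crossover, 1 mg/kg iv and 10 mg/kg po in 22% HPβCD, overnight fast. Plasma LC-MS/MS to 24 h; noncompartmental parameters, mean ± SD.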

Cytochrome P450 1A2 = Cytochrome P450 1A2 (Homo sapiens, UniProt P05177); assay: Inhibition of human CYP1A2; format: ADME; summary of the method: as §5
[11] = Half life in Cynomolgus monkey at 1 mg/kg, iv and 10 mg/kg, po; format: ADME, organism-based, Macaca fascicularis; details: in vivo; summary of the method: as §8
[12] = Clearance in Sprague-Dawley rat at 1 mg/kg, iv and 10 mg/kg, po; format: ADME, organism-based; details: in vivo; summary of the method: as §8
[13] = molecular target: Tyrosine-protein kinase JAK1 (Homo sapiens, UniProt P23458); assay: Inhibition of JAK1 in human HEK293 cells after 1 hr by competition binding assay; format: cell-based; summary of the method: as §4
Sequence of Tyrosine-protein kinase JAK1 (P23458 whole entry): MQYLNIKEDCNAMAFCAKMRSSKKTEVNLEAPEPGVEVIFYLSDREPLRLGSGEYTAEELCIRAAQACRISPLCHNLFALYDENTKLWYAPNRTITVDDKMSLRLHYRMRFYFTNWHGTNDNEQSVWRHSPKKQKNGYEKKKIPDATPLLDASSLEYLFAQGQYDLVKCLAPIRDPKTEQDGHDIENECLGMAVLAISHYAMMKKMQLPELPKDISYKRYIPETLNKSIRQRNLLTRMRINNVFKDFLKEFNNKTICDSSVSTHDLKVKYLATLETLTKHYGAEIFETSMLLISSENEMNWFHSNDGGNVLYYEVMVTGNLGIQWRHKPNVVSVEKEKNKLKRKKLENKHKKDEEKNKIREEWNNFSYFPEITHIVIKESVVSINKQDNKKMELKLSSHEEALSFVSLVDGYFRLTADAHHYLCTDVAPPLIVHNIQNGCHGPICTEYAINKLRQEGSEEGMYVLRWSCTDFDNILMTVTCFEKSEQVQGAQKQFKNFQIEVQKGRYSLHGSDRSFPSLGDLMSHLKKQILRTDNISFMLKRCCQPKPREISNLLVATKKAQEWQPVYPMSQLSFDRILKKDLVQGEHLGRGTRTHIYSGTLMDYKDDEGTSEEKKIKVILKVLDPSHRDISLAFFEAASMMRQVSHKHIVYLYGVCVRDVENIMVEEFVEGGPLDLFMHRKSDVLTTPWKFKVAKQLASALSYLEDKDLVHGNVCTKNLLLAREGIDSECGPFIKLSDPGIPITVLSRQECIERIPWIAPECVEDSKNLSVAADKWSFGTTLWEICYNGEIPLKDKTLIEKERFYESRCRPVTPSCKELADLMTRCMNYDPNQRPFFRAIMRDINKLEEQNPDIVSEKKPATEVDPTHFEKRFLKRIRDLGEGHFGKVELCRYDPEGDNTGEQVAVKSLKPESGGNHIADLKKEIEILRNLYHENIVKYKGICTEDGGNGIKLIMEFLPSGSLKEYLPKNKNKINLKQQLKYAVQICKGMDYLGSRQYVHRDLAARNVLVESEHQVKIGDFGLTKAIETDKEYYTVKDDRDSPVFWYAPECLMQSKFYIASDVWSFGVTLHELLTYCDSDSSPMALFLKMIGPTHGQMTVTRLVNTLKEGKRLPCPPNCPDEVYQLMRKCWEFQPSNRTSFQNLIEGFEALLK

COLO 205 [14] = assay: Antitumor activity against human COLO205 cells xenografted in athymic nude mouse at 30 mg/kg, po bid for 14 days; format: functional, organism-based; parameters: dose 30 mg/kg
Summary of the method: (§9)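 Athymic nude mice carried subcutaneous flank Colo-205 xenografts (1 × 10^6 cells), randomized at 150−200 mm3 (n = 10/group). Oral dosing BID for 14 days in 22% HPβCD against vehicle controls. Caliper volumes W2(L/2) taken three times weekly. Partial regression: volume fell in ≥3 successive measurements to below the starting volume while the tumor stayed palpable.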

COLO 205 [15] = assay: Antitumor activity against human COLO205 cells xenografted in athymic nude mouse assessed as partial tumor regression at 30 mg/kg, po bid for 14 days; format: functional; summary of the method: as §9
hERG (KCNH2) = hERG (KCNH2) (Homo sapiens, UniProt Q12809); assay: Inhibition of human ERG at 10 uM
Sequence of hERG (KCNH2) (Q12809 whole entry): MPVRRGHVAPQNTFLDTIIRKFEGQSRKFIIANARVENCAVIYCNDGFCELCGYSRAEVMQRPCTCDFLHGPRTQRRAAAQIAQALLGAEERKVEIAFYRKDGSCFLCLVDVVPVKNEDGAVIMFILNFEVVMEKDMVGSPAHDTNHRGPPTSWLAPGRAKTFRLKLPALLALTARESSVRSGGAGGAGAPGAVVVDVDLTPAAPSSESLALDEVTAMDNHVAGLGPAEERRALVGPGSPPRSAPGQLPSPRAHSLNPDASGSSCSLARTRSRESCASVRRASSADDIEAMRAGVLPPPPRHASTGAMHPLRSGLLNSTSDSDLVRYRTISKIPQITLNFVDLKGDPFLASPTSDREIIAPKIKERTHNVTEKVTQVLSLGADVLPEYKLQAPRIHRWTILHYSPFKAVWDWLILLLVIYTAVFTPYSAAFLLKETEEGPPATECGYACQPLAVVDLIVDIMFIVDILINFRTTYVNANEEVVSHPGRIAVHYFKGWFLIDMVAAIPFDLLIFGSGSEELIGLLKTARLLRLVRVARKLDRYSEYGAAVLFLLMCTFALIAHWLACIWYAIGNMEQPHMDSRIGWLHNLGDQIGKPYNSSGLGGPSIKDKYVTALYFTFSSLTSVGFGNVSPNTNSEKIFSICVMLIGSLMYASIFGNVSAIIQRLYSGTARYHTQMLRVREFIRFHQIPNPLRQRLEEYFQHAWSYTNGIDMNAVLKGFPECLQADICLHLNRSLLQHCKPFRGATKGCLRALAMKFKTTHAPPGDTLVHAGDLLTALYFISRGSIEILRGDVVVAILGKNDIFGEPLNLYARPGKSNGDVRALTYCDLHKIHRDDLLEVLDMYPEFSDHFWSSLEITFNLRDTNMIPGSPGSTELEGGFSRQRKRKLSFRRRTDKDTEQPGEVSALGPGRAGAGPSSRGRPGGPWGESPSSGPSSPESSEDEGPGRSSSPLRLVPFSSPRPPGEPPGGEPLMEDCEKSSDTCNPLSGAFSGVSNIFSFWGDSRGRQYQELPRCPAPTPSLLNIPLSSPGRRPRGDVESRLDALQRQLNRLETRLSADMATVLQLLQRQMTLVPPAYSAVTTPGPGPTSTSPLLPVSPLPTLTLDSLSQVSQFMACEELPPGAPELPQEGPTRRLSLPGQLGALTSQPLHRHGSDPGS
Summary of the method: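 Whole-cell patch clamp on CHO cells stably expressing hERG. Baseline was set in external solution with 0.1% DMSO. Test article was then applied until steady state, up to 12 min.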

Mus musculus [16] = assay: Toxicity in athymic nude mouse xenografted with human COLO205 cells at 10 mg/kg, po bid for 14 days; format: organism-based, COLO 205; parameters: dose 10 mg/kg, route oral; details: in vivo, 336 h; summary of the method: as §6
HT-144 = assay: Cytotoxicity against human HT144 cells expressing BRAF V600E mutant after 72 hrs by cell titer blue assay; format: functional, cell-based; details: HT-144, 72 h; summary of the method: as §2
[17] = Half life in mouse liver microsomes; format: ADME, Microsome; summary of the method: as §7
[18] = molecular target: Phosphatidylinositol 4,5-bisphosphate 3-kinase catalytic subunit alpha isoform (Homo sapiens, UniProt P42336); assay: Inhibition of PIK3-CA in human HEK293 cells after 1 hr by competition binding assay; format: cell-based
Sequence of Phosphatidylinositol 4,5-bisphosphate 3-kinase catalytic subunit alpha isoform (P42336 whole entry, canonical isoform): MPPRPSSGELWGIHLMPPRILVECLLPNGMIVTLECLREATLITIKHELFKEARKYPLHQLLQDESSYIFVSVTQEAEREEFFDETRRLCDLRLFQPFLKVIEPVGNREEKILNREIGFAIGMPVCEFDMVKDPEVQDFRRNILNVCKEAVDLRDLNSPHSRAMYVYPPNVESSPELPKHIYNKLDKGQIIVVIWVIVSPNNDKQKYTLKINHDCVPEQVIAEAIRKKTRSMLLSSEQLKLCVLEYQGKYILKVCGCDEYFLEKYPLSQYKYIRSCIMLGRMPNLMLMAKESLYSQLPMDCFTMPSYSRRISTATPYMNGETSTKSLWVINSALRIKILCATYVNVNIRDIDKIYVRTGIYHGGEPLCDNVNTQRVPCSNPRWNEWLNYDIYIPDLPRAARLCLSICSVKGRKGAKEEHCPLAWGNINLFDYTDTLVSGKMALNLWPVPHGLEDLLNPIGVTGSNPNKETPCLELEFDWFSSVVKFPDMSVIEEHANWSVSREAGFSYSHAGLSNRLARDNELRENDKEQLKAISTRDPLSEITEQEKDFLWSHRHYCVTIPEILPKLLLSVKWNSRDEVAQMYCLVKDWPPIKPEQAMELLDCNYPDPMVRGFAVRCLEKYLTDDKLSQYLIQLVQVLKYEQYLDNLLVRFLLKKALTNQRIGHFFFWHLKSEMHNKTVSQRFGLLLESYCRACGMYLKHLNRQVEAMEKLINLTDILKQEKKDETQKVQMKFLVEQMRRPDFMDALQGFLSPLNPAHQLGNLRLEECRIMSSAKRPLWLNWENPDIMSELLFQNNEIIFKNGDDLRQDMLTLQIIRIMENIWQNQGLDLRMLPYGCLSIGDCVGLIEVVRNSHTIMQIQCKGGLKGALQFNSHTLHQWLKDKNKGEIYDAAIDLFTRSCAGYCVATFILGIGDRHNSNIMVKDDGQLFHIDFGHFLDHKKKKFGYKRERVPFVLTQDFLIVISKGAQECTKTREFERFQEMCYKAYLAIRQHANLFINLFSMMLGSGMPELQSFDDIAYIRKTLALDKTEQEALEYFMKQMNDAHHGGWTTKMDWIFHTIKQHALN
Summary of the method: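 Unbound kinase was captured on immobilized affinity ligand and quantified by qPCR. Kd came from eleven serial 3-fold dilutions, as the mean of duplicates.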

**Q.** Which CLH (Liver microsomes) does the source give for COc1cc2ncnc(Oc3cccc(NC(=O)Nc4cc(C(C)(C)C(F)(F)F)on4)c3)c2cc1OC [CEP-32496] here?
**A.** < 23 µL/min/mg

**Q.** What about the EC50 (COLO 205 [1]) of the same compound?
**A.** 36 nM

**Q.** What about the inhibition in vivo at 55 mg/kg (Mus musculus [2]) of the same compound?
**A.** 75%

**Q.** What about the CLH (Liver) of the same compound?
**A.** < 23 µL/min/mg

**Q.** And the Kd [3]?
**A.** 36 nM

**Q.** What about the Kd [4] of the same compound?
**A.** 14 nM

**Q.** And the Kd [5]?
**A.** 39 nM

**Q.** And the IC50 (Cytochrome P450 2C19)?
**A.** 3.4 µM

**Q.** And the Kd [6]?
**A.** 513 nM

**Q.** What about the Activity (Mus musculus [7]) of the same compound?
**A.** Non-toxic

**Q.** What about the inhibition in vivo at 30 mg/kg (Mus musculus [8]) of the same compound?
**A.** 50%

**Q.** What about the EC50 (COLO-679) of the same compound?
**A.** 211 nM

**Q.** What about the half-life [9] of the same compound?
**A.** > 60 min

**Q.** And the Cmax [10]?
**A.** 35.6 µM

**Q.** And the IC50 (Cytochrome P450 1A2)?
**A.** > 10 µM

**Q.** And the half-life [11]?
**A.** 294 min

**Q.** What about the clearance [12] of the same compound?
**A.** 3.4 mL/min/kg

**Q.** What about the Kd [13] of the same compound?
**A.** > 10 µM

**Q.** And the Activity (COLO 205 [14])?
**A.** Active

**Q.** And the Activity (COLO 205 [15])?
**A.** 40%

**Q.** What about the inhibition at 10 µM (hERG (KCNH2)) of the same compound?
**A.** < 10%

**Q.** What about the Activity (Mus musculus [16]) of the same compound?
**A.** Non-toxic

**Q.** What about the EC50 (HT-144) of the same compound?
**A.** 228 nM

**Q.** What about the half-life [17] of the same compound?
**A.** > 60 min

**Q.** What about the Kd [18] of the same compound?
**A.** > 10 µM
